Published values from different studies.
Compare with care: the assays were run in different laboratories.
Target: Mitogen-activated protein kinase 10 (MAPK10, Homo sapiens, UniProt P53779)

CCCCC(=O)Nc1ccc(-c2ccc3ncn(CCC)c(=O)c3c2)cn1  remaining binding (binding, competition with immobilised ligand; 0.5 µM): 80%
C=CC(=O)N1CCC([C@@H]2CCNc3c(C(N)=O)c(-c4ccc(Oc5ccccc5)cc4)nn32)CC1  inhibition (enzyme activity, inhibitor; 1 µM): 25%
C1=C/COCc2cc(ccc2OCCN2CCCC2)Nc2nccc(n2)-c2cccc(c2)COC/1  remaining signal (cell-free assay; 0.1 µM): 33%
C[C@H]1CC[C@H](n2c3cnccc3c3cnc(Nc4ccc5c(n4)CCN(C(=O)CO)C5)nc32)CC1  remaining signal (cell-free assay; 1 µM): 2.6%
N#Cc1ccc(NC(=O)Nc2ccccc2)cc1  remaining binding (cell-free assay, competition with immobilised ligand; 25 µM): 65%
CN1CCN(C(=O)c2ccc(NC(=O)Nc3ccc(N(C)c4ccnc(Nc5ccc(CS(C)(=O)=O)cc5)n4)cc3)cc2)CC1  remaining binding (binding; 1 µM): 8.6%
C#Cc1cnc(Nc2ccnc(CO)c2)nc1Nc1ccccc1S(C)(=O)=NC#N (stereo not shown)  remaining signal (cell-free assay; 1 µM): 91%
C#Cc1cc(-c2cc(Nc3nc(N[C@@H](C)c4ccc(F)cn4)ncc3Cl)n[nH]2)ccc1C=O  inhibition (enzyme activity, inhibitor; 0.2 µM): 6.29%
CO[C@@H]1[C@H](N(C)C(=O)c2ccccc2)C[C@H]2O[C@]1(C)n1c3ccccc3c3c4c(c5c6ccccc6n2c5c31)C(=O)NC4  inhibition (enzyme activity, inhibitor; 1 µM): 33%
COc1ccc2oc(-c3ccc4nc(N)oc4c3)c/c(=N\c3ccccc3NC(=O)CCN)c2c1  remaining binding (binding; 1 µM): 113%
